The full list was thinned out, with hits kept by preference.
S1P4 ag: human S1P4 receptor agonism | O95977 | S1P4-expressing cell line, agonist reporter assay | activation, % at 4.98 µM | 0.35% of 220,000 active | AID 1509; in the data active = activation above about 11%
Mdm2 ligase inh: blocks human Mdm2 ubiquitin ligase activity | cell-based MDM2 ubiquitination luciferase reporter, 2 h; 0 = plate control, 100 = twice control, blank-subtracted | signal enhancement, % at 5 µM | 0.11% of 210,000 active | AID 1230;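 active = signal enhancement of 30% or more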;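 note: luminescence tracks abundance of the self-degrading MDM2-luciferase fusion protein; higher signal means inhibition of MDM2 E3 ligase activity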
Target sequence (Q00987 whole entry, looked up, the tested form may be a part): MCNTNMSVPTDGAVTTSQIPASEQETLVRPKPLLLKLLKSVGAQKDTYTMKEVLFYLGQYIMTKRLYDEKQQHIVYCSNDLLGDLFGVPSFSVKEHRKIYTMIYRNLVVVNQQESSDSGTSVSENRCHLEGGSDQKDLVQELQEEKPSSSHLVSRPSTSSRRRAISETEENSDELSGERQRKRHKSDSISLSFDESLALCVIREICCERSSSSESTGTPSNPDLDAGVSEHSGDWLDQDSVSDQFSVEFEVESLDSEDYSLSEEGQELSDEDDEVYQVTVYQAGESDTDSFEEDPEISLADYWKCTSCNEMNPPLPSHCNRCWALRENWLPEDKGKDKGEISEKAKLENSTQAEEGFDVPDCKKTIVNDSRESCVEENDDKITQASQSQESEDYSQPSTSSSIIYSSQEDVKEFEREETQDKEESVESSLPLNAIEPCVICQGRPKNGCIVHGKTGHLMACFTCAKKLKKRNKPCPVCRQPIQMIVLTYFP
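Buffer or medium: Cells held in DMEM | Assay system: Stable mammalian line carrying autodegrading MDM2–luciferase fusion reporter | Quantity: 2000 cells/well | Times: 4 h settle plus 2 h compound, 37 °C | Doses: One concentration, 5 µM, with 0.2% DMSO | Technique: Luminescence with SteadyLite reagent, 15 min at room temperature | Benchmarks: Plate controls and plate blanks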
S1P3 antag: blocks the human S1P3 receptor; CHO S1P3 NFAT-BLA reporter, FRET fluorescence, antagonist mode; inhibition, % at 4.98 µM; Q99500; 0.27% of 170,000 active;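 active = inhibition above the plate cutoff, the mean inhibition of test wells on that plate plus 3 SD, cut at about 28% in these data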;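 note: cells challenged with S1P at its EC80 of 0.8 µM; blue over green emission ratio from cleaved BLA substrate after 4 h stimulation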
S1P4 antagonist: human S1P4 receptor antagonism; S1P4-expressing cells, antagonist mode, reporter read-out; inhibition, % at 4.98 µM; 0.26% of 220,000 active; in the data active = inhibition above about 29%
L major viab: reduces viability of Leishmania major promastigotes. 9% of 200,000 active. inhibition, % at 10 µM. resazurin fluorescence viability; in the data active = inhibition above about 50%;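 note: promastigotes grown with compound for 44 hours at 28 °C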
Each line names hits and unclear results; the compound was inactive in the other large screens.

COc1cc(OC)c(C2C3=C(CCCC3=O)Nc3nc4ccccc4n32)cc1OC (configuration not stated)	L major viab 99
CC(=O)N1CC(=O)N=C1SCC(=O)Nc1nc(C)c(-c2ccccc2)s1	L major viab 96
CCCS(=O)(=O)N1CCN(S(=O)(=O)c2ccc(F)cc2)CC1	none
Cn1c(C(=O)NCCN2CCCCCC2)cc2c(=O)n(C)c3ccccc3c21	L major viab 70
CCOC(=O)c1c(C)n(-c2ccc(C)cc2)c2ccc(OCC(O)CN3CCN(C)CC3)cc12 (configuration not stated)	L major viab 100
CN(C)CCCNC(=O)c1cc2c3ccccc3n(C)c2s1	L major viab 91 (no result: S1P3 antag)
NC(=O)C(c1ccc(Cl)cc1Cl)c1ncc(C(F)(F)F)cc1Cl (configuration not stated)	none (no result: S1P3 antag)
CCn1c2ccccc2c2cc(NC(=O)COC(=O)c3cc(Cl)c(N)cc3OC)ccc21	none (no result: Mdm2 ligase inh, L major viab)
CCOC(=O)C1CCN(S(=O)(=O)c2cc(Br)cc3c2N(C(=O)C2CC2)CC3)CC1	none (no result: S1P3 antag)
O=C(c1csc2c1CCCCC2)N1CCN(c2ncccn2)CC1	none
O=C1CN(C(=O)CN2CCOCC2)C(c2ccccc2)c2cc(Br)ccc2N1 (configuration not stated)	none
COc1ccc(C(=O)CN2C(=O)c3ccccc3C2=O)cc1	none (no result: L major viab)
CCc1cc2c(=O)[nH]c(-c3ccccn3)nc2s1	L major viab 98.6
Cc1c(F)cccc1NC(=O)CCCCCC1NC(=O)NC1C (configuration not stated)	none
CC(=O)Nc1cc(NC(C)=O)cc(C(=O)NC(C)(C)C)c1	none
COc1ccc(N2CCN(C(c3ccccc3OC)c3nnnn3C3CCCC3)CC2)cc1 (configuration not stated)	L major viab 59
CCC1(C)CC2(CCCN(CCC(=O)c3ccccc3)C2)CCO1 (configuration not stated)	L major viab 69
O=C(CN1CCCCCC1)Nc1ccc(Oc2ccccc2)cc1	L major viab 62
CNC(=S)N1N=C(c2ccc(C)cc2)CC1c1cc(OC)ccc1OC (configuration not stated)	L major viab 53
Cc1nn(Cc2c(Cl)cccc2Cl)c(C)c1NC(=O)CCCn1nc(C)c([N+](=O)[O-])c1C	L major viab 66
CC(=O)C1C(=O)CC(C)(O)C(C(C)=O)C1c1ccccc1 (configuration not stated)	none
COc1ccc(CSC(=N)N)cc1[N+](=O)[O-]	none (no result: S1P3 antag)
CCOc1ccc(-c2c(=O)n(OCc3ccc([N+](=O)[O-])cc3)c3ccccc3[n+]2[O-])cc1	none
O=C(NCCCn1ccnc1)C(=O)NCC1OCCCN1S(=O)(=O)c1ccc(Cl)cc1 (configuration not stated)	L major viab 51
O=S(=O)(Cc1ccccc1)N1CCc2ccccc21	L major viab 100
COc1ccc(-c2cn3cc(Cl)ccc3n2)cc1OC	none
CCc1ccc(NC(=S)NC2CC3CCCC(C2)N3Cc2cccs2)cc1 (configuration not stated)	L major viab 91 (no result: S1P3 antag)
Cc1cccc(-c2nc(CN3CCCC(C(=O)NC4CCCC4)C3)c(C)o2)c1 (configuration not stated)	none
O=C(NCCCn1ccnc1)c1sc2cccc(F)c2c1Cl	L major viab 78 (no result: S1P3 antag)
O=C(COC(=O)/C=C/c1ccc(Cl)cc1Cl)NCc1ccco1	none
c1ccc(C2=Nn3c(nnc3-c3cc(-c4ccccc4)n[nH]3)SC2)cc1	L major viab 63
CCOc1ccc2nc(NC(=O)c3ccc(OCC4CCCO4)cc3)sc2c1 (configuration not stated)	L major viab 86
Cc1nn(-c2ccccc2)c(N2CCCC2)c1/C=N/NC(=S)Nc1ccccc1C(F)(F)F	L major viab 99
COC(=O)[C@@H]1C(c2c(OC)cc(OC)cc2OC)=NO[C@H]1C(=O)OC	none
Cc1cccc(NC(=O)c2ccc(C3SCC(=O)N3CCc3ccccc3)cc2)c1 (configuration not stated)	L major viab 96
CCc1sc(NC(=O)CN2CCOCC2)nc1-c1ccccc1	none
Cc1cc(C)c2c(N)c(C(=O)c3ccccc3Cl)sc2n1	none (no result: L major viab)
COc1ccc(C(c2nnnn2C2CCCC2)N2CCc3ccccc3C2)cc1OC (configuration not stated)	L major viab 60
O=C(Nc1ccc2c(c1)OCO2)C(c1ccccc1)N1CCN(C(=O)c2ccco2)CC1 (configuration not stated)	none
NS(=O)(=O)c1ccc(NC(=O)COC(=O)c2cnc(Cl)c(Cl)c2)cc1	none (no result: L major viab)
Nc1c(Cl)ncnc1N/N=C/c1ccccn1	L major viab 100
C[C@@H](C(=O)Nc1ccc2ccccc2c1)[C@H]1C[C@]1(C)[C@H](NC(=O)OCc1ccccc1)c1ccccc1	S1P3 antag 32.1 (no result: Mdm2 ligase inh)
Cc1cccc(C)c1NC(=S)N(CCCN1CCOCC1)Cc1cccnc1	none
O=C(NC(=S)N(CCCCO)C1CCCCC1)c1sc2ccccc2c1Cl	L major viab 92.3 (no result: S1P3 antag)
CC(=O)N1CCC(N(C(=O)Nc2c(F)cccc2F)C(C)C)CC1	none (no result: S1P3 antag)
Cc1ccc(NC(=O)CSc2ncccc2C(=O)Oc2cccc([N+](=O)[O-])c2)cc1Cl	L major viab 70
COc1ccc(-c2cc(=O)n(CCC#N)[nH]2)cc1	L major viab 96
COc1ccc(OC)c(-n2c(SC)nnc2-c2c[nH]c3ccccc23)c1	L major viab 65
N#Cc1c(C(F)(F)F)cc(=O)[nH]c1SCC(=O)O	none
CN(CC(=O)NC1CCCc2ccccc21)S(=O)(=O)c1cccs1 (configuration not stated)	none
COc1cccc(-c2csc(N3CCN(C(=S)Nc4ccc(Cl)cc4)CC3)n2)c1	L major viab 78.6 (no result: S1P3 antag)
O=C1CN(C(=O)CSc2nc3ccccc3n2CCc2ccccc2)c2ccccc2N1	L major viab 58.1
Cc1[nH]nc2c1C(c1ccc(-c3ccccc3C#N)o1)C(C#N)=C(N)O2 (configuration not stated)	L major viab 100
COc1ccccc1N1CC(O)=C(c2nc3ccccc3c(=O)[nH]2)C1=N	L major viab 99
CCNC(=O)CSc1nnc(-c2cc(-c3ccc(Cl)cc3)nc3ccccc23)o1	none
CC1Cc2ccccc2N1S(=O)(=O)c1cccc(C(=O)N2CCN(c3ncccn3)CC2)c1 (configuration not stated)	L major viab 77.4
Cc1cc(C(=O)CSc2nc3ccccc3[nH]2)c(C)n1Cc1ccco1	L major viab 94.5
O=C(Nc1ccc(OC(F)F)c(Cl)c1)Nc1ccc2c(c1)OCO2	none
CCOC(=O)c1cc(-c2ccc(F)cc2)n(CCC(=O)NC2CCN(Cc3ccccc3)CC2)c1C	L major viab 80
O=C(Nc1ccc(N2CCN(C(=O)c3ccco3)CC2)c(Cl)c1)c1cc2ccccc2o1	L major viab 95.9
COc1ccc(-c2cc(-c3ccc(O)cc3)nc(N)c2C#N)cc1OC	L major viab 65
CC(C)(C)NC(=O)C(c1ccc(O)cc1)N(C(=O)Cn1nnc(-c2ccc(F)cc2)n1)c1ccccc1F (configuration not stated)	none
CCOC(=O)c1sc2ncn(C(CC)C(=O)OCC)c(=O)c2c1C (configuration not stated)	L major viab 99
Cc1noc(C)c1S(=O)(=O)N1CCC(C(=O)NCCC2=CCCCC2)CC1	L major viab 100 (no result: S1P3 antag)
Cc1sc(NC(=O)c2ccco2)nc1-c1ccccc1	none (no result: S1P3 antag)
COCCCNCCCCOc1cccc(Br)c1	L major viab 99
CCOC(=O)C1=C(C)NC(C)=C(C(=O)OCC)C1C(=O)OCC(=O)N(C)C	none (no result: Mdm2 ligase inh, L major viab)
